Laboratory results: ChEMBL document CHEMBL1811844, “Design, synthesis, and biological evaluation of triazolo-pyrimidine derivatives as novel inhibitors of hepatitis B virus surface antigen (HBsAg) secretion” (J Med Chem, 2011)
pEC50: −log10 of the molar value.

Experiments:
Mus musculus [1] = assay: Acute toxicity in CL57BL/6 mouse assessed as weight loss at 25 mg/kg, iv administered as single dose after 24 hrs; type: organism-based; parameters: dose 25 mg/kg, route intravenous; conditions: in vivo
In short: (§1)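 Female C57BL/6 mice, four per group, randomised; single tail-vein bolus in NMP:Solutol HS15 (1:1) diluted with saline to 2 mg/mL, injected within 10 min of preparation; vehicle-only group. Close observation for the first hour; sacrifice and necropsy at 24 h. Whole-blood complete blood counts and serum chemistry, including total bilirubin and total protein, were measured.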

Rattus norvegicus [2] = assay: Total body clearance in fasted Sprague-Dawley rat at 5 mg/kg, iv by LC/MS/MS analysis; type: ADME, organism-based; parameters: dose 5 mg/kg, route intravenous; conditions: in vivo
In short: (§2)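 Male Sprague-Dawley rats, 3 per treatment, carried jugular cannulae and were fasted 12 h with water. Compound was formulated at 2 mg/mL in 1:1 NMP:Solutol HS15 diluted with saline. Dosing was 5 mg/kg iv or 25 mg/kg oral gavage. Blood was drawn predose and at 5, 15, 30 min, 1, 3 and 6 h. Plasma was quantified by LC-MS/MS against an 8-point standard curve.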

Mus musculus [3] = assay: Acute toxicity in CL57BL/6 mouse assessed as effect on serum amylase level at 25 mg/kg, iv administered as single dose after 24 hrs; type: organism-based; parameters: dose 25 mg/kg, route intravenous; conditions: in vivo
In short: (§3)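 Female C57BL/6 mice, four per group, randomized, each given one tail-vein injection of a 2 mg/mL solution in 1:1 NMP:Solutol HS15 diluted with saline; a vehicle-only group served as control. Mice were watched for the first hour and sacrificed at 24 h with necropsy. Serum was collected and run on an automated chemistry and electrolyte analyser.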

Mus musculus [4] = assay: Toxicity in HBV infected transgenic 1.3.32 mouse assessed as change in serum phosphorus level at 7.9 to 25 mg/kg, po qd for 14 days; type: organism-based; parameters: dose 7.9-25 mg/kg, route oral; conditions: in vivo, 336 h
In short: (§4)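 HBV-transgenic mice (strain 1.3.32), 10 per group, randomised; oral gavage once daily for 14 days at 25 or 7.9 mg/kg in NMP:Solutol HS15/saline vehicle; vehicle-only group. Weighed before the first dose and after 3 days; observed one hour after each dose. Tail-vein blood taken before dosing, at day 7 and at day 14 necropsy, each 3 h post-dose, for serum chemistry.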

Mus musculus [5] = assay: Acute toxicity in CL57BL/6 mouse assessed as effect on serum Ca2+ level at 25 mg/kg, iv administered as single dose after 24 hrs; type: organism-based; parameters: dose 25 mg/kg, route intravenous; conditions: in vivo; in short: as §3
Mus musculus [6] = assay: Acute toxicity in CL57BL/6 mouse assessed as effect on red cell distribution width at 25 mg/kg, iv administered as single dose after 24 hrs; type: organism-based; parameters: dose 25 mg/kg, route intravenous; conditions: in vivo
In short: as §3, with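 “watched closely” for “watched”, “Whole blood” for “Serum”, “taken for complete blood counts” for “collected and run”, “haematology” for “chemistry and electrolyte”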

Mus musculus [7] = assay: Acute toxicity in CL57BL/6 mouse assessed as effect on serum phosphorus level at 25 mg/kg, iv administered as single dose after 24 hrs; type: organism-based; parameters: dose 25 mg/kg, route intravenous; conditions: in vivo; in short: as §3
Mus musculus [8] = assay: Toxicity in HBV infected transgenic 1.3.32 mouse assessed as elevation in serum alanine aminotransferase level at 7.9 to 25 mg/kg, po qd for 14 days; type: organism-based; parameters: dose 7.9-25 mg/kg, route oral; conditions: in vivo, 336 h; in short: as §4
Mus musculus [9] = assay: Acute toxicity in CL57BL/6 mouse assessed as effect on hematocrit at 25 mg/kg, iv administered as single dose after 24 hrs; type: organism-based; parameters: dose 25 mg/kg, route intravenous; conditions: in vivo
In short: as §3, with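 “watched closely” for “watched”, “Whole blood” for “Serum”, “taken for complete blood counts” for “collected and run”, “haematology” for “chemistry and electrolyte”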

Mus musculus [10] = assay: Acute toxicity in CL57BL/6 mouse assessed as effect on serum total protein level at 25 mg/kg, iv administered as single dose after 24 hrs; type: organism-based; parameters: dose 25 mg/kg, route intravenous; conditions: in vivo; in short: as §1
Mus musculus [11] = assay: Acute toxicity in CL57BL/6 mouse assessed as effect on hemoglobin concentration at 25 mg/kg, iv administered as single dose after 24 hrs; type: organism-based; parameters: dose 25 mg/kg, route intravenous; conditions: in vivo
In short: as §3, with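 “watched closely” for “watched”, “Whole blood” for “Serum”, “taken for complete blood counts” for “collected and run”, “haematology” for “chemistry and electrolyte”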

Hepatitis B virus [12] = assay: Antiviral activity against lamivudine/telbivudine-resistant Hepatitis B virus harboring polymerase L528M and M552V mutant in human HepG2 cells assessed as inhibition of HBsAg secretion by ELISA; type: functional, organism-based
Rattus norvegicus [13] = assay: Volume of distribution at steady state in fasted Sprague-Dawley rat at 5 mg/kg, iv by LC/MS/MS analysis; type: ADME, organism-based; parameters: dose 5 mg/kg, route intravenous; conditions: in vivo; in short: as §2
Mus musculus [14] = assay: Acute toxicity in CL57BL/6 mouse assessed as effect on serum globulin level at 25 mg/kg, iv administered as single dose after 24 hrs; type: organism-based; parameters: dose 25 mg/kg, route intravenous; conditions: in vivo; in short: as §3
Mus musculus [15] = assay: Acute toxicity in CL57BL/6 mouse assessed as morbidity at 25 mg/kg, iv administered as single dose after 24 hrs; type: organism-based; parameters: dose 25 mg/kg, route intravenous; conditions: in vivo; in short: as §1
Rattus norvegicus [16] = assay: Oral bioavailability in fasted Sprague-Dawley rat at 25 mg/kg after 6 hrs by LC/MS/MS analysis; type: ADME, organism-based; conditions: in vivo; in short: as §2
Mus musculus [17] = assay: Toxicity in HBV infected transgenic 1.3.32 mouse assessed as change in serum K+ level at 7.9 to 25 mg/kg, po qd for 14 days; type: organism-based; parameters: dose 7.9-25 mg/kg, route oral; conditions: in vivo, 336 h; in short: as §4
Mus musculus [18] = assay: Acute toxicity in CL57BL/6 mouse assessed as effect on serum creatinine level at 25 mg/kg, iv administered as single dose after 24 hrs; type: organism-based; parameters: dose 25 mg/kg, route intravenous; conditions: in vivo; in short: as §3
Mus musculus [19] = assay: Toxicity in HBV infected transgenic 1.3.32 mouse assessed as change in blood urea nitrogen level at 7.9 to 25 mg/kg, po qd for 14 days; type: organism-based; parameters: dose 7.9-25 mg/kg, route oral; conditions: in vivo, 336 h; in short: as §4
Mus musculus [20] = assay: Acute toxicity in CL57BL/6 mouse assessed as reduction in platelets count at 25 mg/kg, iv administered as single dose after 24 hrs; type: organism-based; parameters: dose 25 mg/kg, route intravenous; conditions: in vivo; in short: as §1
Mus musculus [21] = assay: Acute toxicity in CL57BL/6 mouse assessed as effect on monocytes count at 25 mg/kg, iv administered as single dose after 24 hrs; type: organism-based; parameters: dose 25 mg/kg, route intravenous; conditions: in vivo
In short: as §3, with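 “watched closely” for “watched”, “Whole blood” for “Serum”, “taken for complete blood counts” for “collected and run”, “haematology” for “chemistry and electrolyte”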

Mus musculus [22] = assay: Toxicity in HBV infected transgenic 1.3.32 mouse assessed as mortality at 7.9 to 25 mg/kg, po qd for 14 days; type: organism-based; parameters: dose 7.9-25 mg/kg, route oral; conditions: in vivo, 336 h; in short: as §4
Hepatitis B virus [23] = assay: Antiviral activity against adefovir-resistant Hepatitis B virus harboring polymerase A529V mutant in human HepG2 cells assessed as inhibition of HBsAg secretion by ELISA; type: functional, organism-based
Mus musculus [24] = assay: Toxicity in HBV infected transgenic 1.3.32 mouse assessed as change in serum Ca2+ level at 7.9 to 25 mg/kg, po qd for 14 days; type: organism-based; parameters: dose 7.9-25 mg/kg, route oral; conditions: in vivo, 336 h; in short: as §4
Mus musculus [25] = assay: Toxicity in HBV infected transgenic 1.3.32 mouse assessed as behavioral changes at 7.9 to 25 mg/kg, po qd for 14 days; type: organism-based; parameters: dose 7.9-25 mg/kg, route oral; conditions: in vivo, 336 h; in short: as §4
Mus musculus [26] = assay: Acute toxicity in CL57BL/6 mouse assessed as effect on mean corpuscular volume at 25 mg/kg, iv administered as single dose after 24 hrs; type: organism-based; parameters: dose 25 mg/kg, route intravenous; conditions: in vivo
In short: as §3, with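 “watched closely” for “watched”, “Whole blood” for “Serum”, “taken for complete blood counts” for “collected and run”, “haematology” for “chemistry and electrolyte”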

Mus musculus [27] = assay: Acute toxicity in CL57BL/6 mouse assessed as mortality at 25 mg/kg, iv administered as single dose after 24 hrs; type: organism-based; parameters: dose 25 mg/kg, route intravenous; conditions: in vivo; in short: as §1
Mus musculus [28] = assay: Acute toxicity in CL57BL/6 mouse assessed as effect on serum albumin level at 25 mg/kg, iv administered as single dose after 24 hrs; type: organism-based; parameters: dose 25 mg/kg, route intravenous; conditions: in vivo; in short: as §3
Mus musculus [29] = assay: Acute toxicity in CL57BL/6 mouse assessed as increase in lymphocytes count at 25 mg/kg, iv administered as single dose after 24 hrs; type: organism-based; parameters: dose 25 mg/kg, route intravenous; conditions: in vivo; in short: as §1
Mus musculus [30] = assay: Toxicity in HBV infected transgenic 1.3.32 mouse assessed as change in serum creatinine level at 7.9 to 25 mg/kg, po qd for 14 days; type: organism-based; parameters: dose 7.9-25 mg/kg, route oral; conditions: in vivo, 336 h; in short: as §4
Mus musculus [31] = assay: Toxicity in HBV infected transgenic 1.3.32 mouse assessed as weight loss at 7.9 to 25 mg/kg, po qd for 14 days; type: organism-based; parameters: dose 7.9-25 mg/kg, route oral; conditions: in vivo, 336 h; in short: as §4

Fc1cccc(Cl)c1C1CC(c2ccc(Cl)cc2)Nc2ncnn21 (racemic)
Activity (Mus musculus [1]): Non-toxic | CL (Rattus norvegicus [2]): 12 mL/min/kg | Activity (Mus musculus [3]): Non-toxic | Activity (Mus musculus [4]): Non-toxic | Activity (Mus musculus [5]): Non-toxic | Activity (Mus musculus [6]): Non-toxic | Activity (Mus musculus [7]): Non-toxic | Activity (Mus musculus [8]): Toxic | Activity (Mus musculus [9]): Non-toxic | Activity (Mus musculus [10]): Non-toxic | Activity (Mus musculus [11]): Non-toxic | pEC50 (Hepatitis B virus [12]): 4.99 | Vdss (Rattus norvegicus [13]): 1.6 L/kg | Activity (Mus musculus [14]): Non-toxic | Activity (Mus musculus [15]): Non-toxic | F (Rattus norvegicus [16]): 31% | Activity (Mus musculus [17]): Non-toxic | Activity (Mus musculus [18]): Non-toxic | Activity (Mus musculus [19]): Non-toxic | Activity (Mus musculus [20]): Toxic | Activity (Mus musculus [21]): Non-toxic | Activity (Mus musculus [22]): Non-toxic | pEC50 (Hepatitis B virus [23]): 5.24 | Activity (Mus musculus [24]): Non-toxic | Activity (Mus musculus [25]): Non-toxic | Activity (Mus musculus [26]): Non-toxic | Activity (Mus musculus [27]): Non-toxic | Activity (Mus musculus [28]): Non-toxic | Activity (Mus musculus [29]): Toxic | Activity (Mus musculus [30]): Non-toxic | Activity (Mus musculus [31]): Non-toxic
